Screens from PubChem BioAssay.
TCR CD3 inh: blocks the human TCR-CD3 interaction. TAMRA-labeled TCR probe fluorescence, biochemical. inhibition, % at 9.4 µM. actives 0.37% (n = 360,000); in the data active = inhibition above about 19%;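 note: recombinant mutant TCR 2C K166C tagged with TAMRA read by polarization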
PABP1 MLLE inh: inhibitors of microRNA-mediated deadenylation, human PABP1 MLLE binding; P11940; GST-MLLE / FITC-PAM2 fluorescence polarization; inhibition, % at 20 µM; actives 0.36% (n = 360,000); AID 588489; in the data active = inhibition above about 35%, passing the limit was not always enough
RBBP9 inh: blocks human serine hydrolase RBBP9; O75884; recombinant RBBP9, FP-Rh probe fluorescence polarization; inhibition, % at 7.94 µM; actives 0.2% (n = 220,000); AID 1515;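 active = inhibition above the campaign mean of all tested compounds plus 3 SD, cut at about 14% in these data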
Target sequence (O75884 whole entry, looked up): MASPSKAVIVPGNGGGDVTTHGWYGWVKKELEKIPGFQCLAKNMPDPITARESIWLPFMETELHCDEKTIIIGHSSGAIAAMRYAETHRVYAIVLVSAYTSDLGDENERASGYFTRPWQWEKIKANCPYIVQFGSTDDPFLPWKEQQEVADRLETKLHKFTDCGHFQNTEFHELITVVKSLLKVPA
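Material: RBBP9 protein. Amount: RBBP9 at 2.5 µM in dispensed solution, before mixing. Schedule: 30 min then 45 min, 25 °C. Medium: Tris buffer pH 8.0, NaCl, Pluronic. Measured by: fluorescence polarization. Measure: percent inhibition from mP, scaled between DMSO and no-protein wells. Replication: one well per compound.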
PABP FP inh: PABP-poly(A) binding inhibition; PABP-poly(A) RNA binding, fluorescence polarization; calls only at 35 µM; actives 1% (n = 290,000); AID 2014;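 note: calls also rest on retests at 20 µM and on dose response follow-up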
eIF4H inh: inhibitors of RNA binding by human eIF4H; inhibition, % at 35 µM; AID 2012; actives 0.94% (n = 290,000); eIF4H fluorescence polarization binding assay;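 note: calls also rest on retests at 20 µM and on dose response follow-up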
Each line names hits and unclear results; the compound was inactive in the other large screens; ! = not confirmed by another sample. Only some compounds are listed: those with a hit (about 1.6% of all), similar ones and a draw of the others. Unless noted, the rule behind the calls is not given here.

C[C@@H]1ON(C)[C@H]2C[C@H]3c4cc(-c5ccccc5)ccc4CCN3C[C@@H]12	none (no result: PABP1 MLLE inh, RBBP9 inh, PABP FP inh, eIF4H inh)
CCC1OC23CCCCC2C(C#N)(C(=N)O3)C1(C#N)C#N (stereo not given)	PABP FP inh inconclusive, eIF4H inh inconclusive
S=C(Nc1cccnc1)Nc1cccc2cnccc12	eIF4H inh inconclusive
CN1C(=O)c2ccccc2NC(=O)[C@]12O[C@@H]2c1cccc(O)c1	eIF4H inh 88 (no result: RBBP9 inh)
Nc1nc2c(ncn2[C@@H]2O[C@H](C(=O)NCCCc3ccccc3)[C@@H](O)[C@H]2O)c(=O)[nH]1	none (no result: PABP1 MLLE inh, RBBP9 inh, PABP FP inh, eIF4H inh)
COc1ccc(C2=CC3=C(Br)C(=O)C(C)(OC(=O)c4ccc(Cl)nc4)C(=O)C3=CO2)cc1 (stereo not given)	PABP FP inh active (no result: TCR CD3 inh, PABP1 MLLE inh, RBBP9 inh)
CC(=O)c1cn(CC(=O)NCc2ccco2)c2ccccc12	none
CCOC(=O)c1sc(=S)n(C)c1NC(=O)c1ccccc1Cl	PABP1 MLLE inh 43
CC(COc1ccccc1)N(CCCl)Cc1ccccc1 (stereo not given)	PABP FP inh active, eIF4H inh active
O=C(Nc1ccccc1)N1c2ccccc2SC1c1ccco1 (stereo not given)	none (no result: PABP1 MLLE inh, RBBP9 inh, PABP FP inh, eIF4H inh)
COC(=O)[C@]12C[C@H](CC(=O)NCc3ccccc3)C(=O)N(CCC3=CCCCC3)C1=C[C@H](COCc1ccccc1)O[C@@H]2C	none (no result: PABP1 MLLE inh, RBBP9 inh, PABP FP inh, eIF4H inh)
CC(C)(C)NC(=O)CN(C(=O)CCN1CCCc2ccccc21)C(C)(C)C	PABP1 MLLE inh 54
O=C(C(=O)N1CCN(S(=O)(=O)c2ccc(OC(F)(F)F)cc2)CC1)c1cccc(C(F)(F)F)c1	none (no result: PABP1 MLLE inh, RBBP9 inh, PABP FP inh, eIF4H inh)
CN(C(=O)CSc1nnc(-c2cccnc2)n1-c1ccccc1F)C1CCS(=O)(=O)C1 (stereo not given)	PABP FP inh active, eIF4H inh 39.2
CC(/C=C\c1cccnc1)=C/C(=O)O	eIF4H inh 73!
N#Cc1c(N2CCN(c3ccc(F)cc3)CC2)nc(N)c2c(N)nc3c(c12)CC(=O)N3C1CC1	PABP FP inh active, eIF4H inh inconclusive
CN1c2ccccc2N(C)C1(C)c1ccccc1	PABP FP inh active, eIF4H inh 67
CCOC(=O)N1CCN(c2cc(NCCC(=O)O)c3c4c(onc24)-c2ccccc2C3=O)CC1	PABP FP inh active, eIF4H inh 85.7 (no result: TCR CD3 inh)
CN1CCN(C(=O)C2(NC(=O)Nc3ccccc3Cl)CCCCC2)CC1	none
COc1ccc(N2C(=O)c3n[nH]c(C(C)C)c3C2c2ccccc2)cc1 (stereo not given)	none (no result: PABP1 MLLE inh, RBBP9 inh, PABP FP inh, eIF4H inh)
CSc1nnc(CCCCCNC(=O)OC(C)(C)C)o1	none
CC(=O)NC(Cc1ccccc1)C(=O)OCC(=O)c1ccccc1 (stereo not given)	none
C=CCCC1CN(Cc2ccc(OC)cc2)S(=O)(=O)c2c(Oc3ccc(C)cc3)cccc2O1 (stereo not given)	none (no result: PABP1 MLLE inh, RBBP9 inh, PABP FP inh, eIF4H inh)
CC(=O)N1CCN(c2ccc(N3CCN(Cc4ccccc4)[C@@H](C)C3)c(C)c2)[C@H](C)C1	none (no result: PABP1 MLLE inh, RBBP9 inh, PABP FP inh, eIF4H inh)
NS(=O)(=O)c1ccc(CCNC(=O)CNCCc2ccc(C(F)(F)F)cc2)cc1	none (no result: RBBP9 inh)
COc1ccc(C)cc1-n1nnnc1SCn1nnc2ccccc2c1=O	PABP1 MLLE inh 46.2
COc1ccc(Nc2nc3ccccc3nc2C)cc1	PABP FP inh active, eIF4H inh 61
C=CCN=C1NC(c2ccc(Cl)cc2)C(C(=O)OC)=C(C)N1Cc1ccccc1C(F)(F)F (stereo not given)	none (no result: PABP1 MLLE inh, RBBP9 inh, PABP FP inh, eIF4H inh)
CCCCn1c(-c2cccnc2)nc2cc3[nH]c(=O)c(C(C)C)nc3cc21	PABP FP inh active (no result: RBBP9 inh)
O=C(O)c1ccc(-c2ccc(/C=C3\NC(=O)N(Cc4ccc(Cl)cc4)C3=O)o2)cc1Cl	PABP FP inh active
CN(C)NC(=S)Nc1ccc2nc(-c3ccccn3)c(-c3ccccn3)nc2c1	eIF4H inh inconclusive
COc1cccc(CNS(=O)(=O)c2cc(Br)ccc2Br)c1OC	none (no result: PABP1 MLLE inh, RBBP9 inh, PABP FP inh, eIF4H inh)
N#Cc1c2c(c(-c3ccco3)[nH]c1=O)CCCC2	PABP1 MLLE inh 41.9
O=C(c1ccc([N+](=O)[O-])cc1)N1CCc2ccccc2C1	PABP FP inh active, eIF4H inh 4.6
O=C(C1COc2ccccc2O1)N1CCN(c2ccccc2O)CC1 (stereo not given)	none (no result: RBBP9 inh, PABP FP inh, eIF4H inh)
CCCCn1c(-c2ccc(C(C)(C)C)cc2)nc2cc3[nH]c(=O)c(C(C)C)nc3cc21	PABP FP inh active (no result: RBBP9 inh)
N#CC1(C#N)COC23CCCCC2C1(C#N)C(=N)O3 (stereo not given)	PABP FP inh active
Oc1cccc(Nc2ccccc2)c1	none (no result: RBBP9 inh, PABP FP inh, eIF4H inh)
CCCNC(=O)c1nnsc1S(=O)c1ccc(Cl)cc1 (stereo not given)	PABP1 MLLE inh 37.5
CC(=O)C1=C(C)N(Cc2ccc(F)cc2)C(=S)NC1c1cccc(Cl)c1 (stereo not given)	none (no result: PABP1 MLLE inh, RBBP9 inh, PABP FP inh, eIF4H inh)
CCC(=O)Nc1sc2c(c1C(N)=O)CCN(Cc1ccccc1)C2	PABP FP inh active (no result: RBBP9 inh)
Nc1c(C(=O)Nc2ccccc2)sc2nc3c(c(-c4ccco4)c12)CCCC3	none
NC1=NC(=O)/C(=C/c2cccc(-c3ccc(S(N)(=O)=O)cc3)c2)S1	PABP FP inh active, eIF4H inh 90 (no result: RBBP9 inh)
CC(C)(C)CN1CCNC(=O)C1CC(=O)NCCN1CCCc2ccccc21 (stereo not given)	eIF4H inh 58
COc1ccc(/C=C/C(=O)NC(=S)NNC(=O)c2cccs2)cc1OC	none
Cc1cccc(CN2CCN(C3CN(Cc4cn(Cc5ccc(C(F)(F)F)cc5)nn4)S(=O)(=O)C3)CC2)c1 (stereo not given)	none (no result: PABP1 MLLE inh, RBBP9 inh, PABP FP inh, eIF4H inh)
COc1ccc(C2=CC3=C(Br)C(=O)C(C)(OC(=O)C4CCCC4)C(=O)C3=CO2)cc1 (stereo not given)	PABP FP inh inconclusive, eIF4H inh inconclusive (no result: TCR CD3 inh, RBBP9 inh)
COc1cc2c(cc1OC)CN(C(=O)COc1ccc(C#N)cc1)CC2	PABP FP inh active, eIF4H inh 6.8
COc1ccc(CNC(=O)C2CCN(c3nnc(N4CCCC4=O)s3)CC2)cc1	PABP FP inh active, eIF4H inh 90 (no result: RBBP9 inh)
COC(=O)c1ccc(N)c2c(N)ccc(C(=O)OC)c12	none (no result: PABP1 MLLE inh, RBBP9 inh, PABP FP inh, eIF4H inh)
O=C(Sc1cccc2cccnc12)c1ccccc1Br	PABP1 MLLE inh 37 (no result: RBBP9 inh)
O=C(C1CC(c2cccc(Br)c2)=NO1)N1CCc2ccccc2C1 (stereo not given)	eIF4H inh 53
COc1cccc(NC(=O)N(C)C[C@H]2OCc3cn(nn3)CCCC(=O)N([C@H](C)CO)C[C@@H]2C)c1	none (no result: PABP1 MLLE inh, RBBP9 inh, PABP FP inh, eIF4H inh)
COC(=O)C1=C(C)N(Cc2ccccc2C(F)(F)F)C(=NCc2ccc(OC)cc2)NC1c1ccccc1 (stereo not given)	none (no result: PABP1 MLLE inh, RBBP9 inh, PABP FP inh, eIF4H inh)
Cc1cc(NCCc2c[nH]c3ccccc23)ccc1Nc1cccnc1	none (no result: PABP1 MLLE inh, RBBP9 inh, PABP FP inh, eIF4H inh)
O=C(CSc1nc2ccccc2c(=O)n1-c1ccccc1)N1CCc2ccccc2C1	none
Nn1c(SCc2ccccc2F)nnc1-c1ccccn1	PABP FP inh active, eIF4H inh 4.1
Cc1ccccc1-n1c(SCC(=O)c2cc(C)n(C)c2C)nnc1-c1cccnc1	none (no result: TCR CD3 inh)
CN1C(=O)N(C)C2(c3ccccc3)NC(=O)NC12c1ccccc1 (stereo not given)	none
